ABHD4 inh = ABHD4 inhibitors, primary screen, biochemical, fluorescence polarization, mouse | inhibition, % at 8.92 µM | (Lyso)-N-acylphosphatidylethanolamine lipase (Mus musculus), Q8VD66 | AID 720543, 2013 | purified mABHD4, FP-Rh probe fluorescence polarization | 0.54% of 370,000 active;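 active = inhibition exceeding the mean over every tested compound plus 3 SD, cut at about 30% in these data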;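 also: 0% = plate median of compound wells and 100% = S159A mutant with DMSO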
Target sequence (Q8VD66 whole entry, looked up): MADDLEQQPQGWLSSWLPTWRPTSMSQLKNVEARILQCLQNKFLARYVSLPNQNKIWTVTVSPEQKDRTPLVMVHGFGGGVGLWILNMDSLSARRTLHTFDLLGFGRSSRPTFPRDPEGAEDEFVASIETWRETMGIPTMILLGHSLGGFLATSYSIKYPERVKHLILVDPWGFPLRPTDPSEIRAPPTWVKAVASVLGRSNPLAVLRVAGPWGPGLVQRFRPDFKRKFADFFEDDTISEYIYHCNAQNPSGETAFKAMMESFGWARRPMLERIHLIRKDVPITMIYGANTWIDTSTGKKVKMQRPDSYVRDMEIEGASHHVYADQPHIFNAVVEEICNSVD
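Test system: mouse ABHD4 enzyme, wild type. Reagent: FP-Rh fluorescent activity-based probe, added after compound pre-incubation. Timing: pre-incubation 45 min, probe exposure 60 min, at 25 °C. Technique: FP readout, ex 525 nm / em 598 nm. Benchmarks: high control S159A mutant with DMSO, low control median of compound wells.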
TCR-CD3 inh = inhibitors of human TCR-CD3 interaction, primary screen, biochemical, fluorescence, TAMRA-labeled TCR probe; inhibition, % at 9.4 µM; AID 651800, 2012; 0.37% of 360,000 active; T-cell receptor (TCR); in the data active = inhibition above about 19%;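 also: recombinant mutant TCR 2C K166C tagged with TAMRA read by polarization; 0% = receptor in buffer alone and 100% = receptor with positive control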
HTRA1 inhibitor = HTRA1 serine protease inhibitors, primary screen, biochemical, fluorescence polarization, HTS; Q92743; recombinant HTRA1, FP-rhodamine activity-based probe; inhibition, % at 5.96 µM; 0.5% of 340,000 active; AID 504803, 2011; in the data active = inhibition above about 36%;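 also: 0% = enzyme with DMSO and 100% = wells lacking enzyme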
SIAE primary = human SIAE inhibitors, primary screen, biochemical, fluorescence polarization, FP-Rh probe, 1536-well HTS; AID 1053197, 2014; Sialate O-acetylesterase (Homo sapiens), Q9HAT2; inhibition, % at 9.66 µM; 0.69% of 370,000 active; SIAE FP-Rh probe binding;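 active = inhibition above a cutoff: mean of compounds within the control limits plus 3 SD of those, cut at about 17% in these data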;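 also: 0% = plate median of compound wells and 100% = probe without SIAE protein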
ARNT TACC3 PPI = disruptors of ARNT/TACC3 protein interaction, primary screen, biochemical, AlphaScreen, single concentration | 0.66% of 390,000 active | AID 623870, 2012 | AlphaScreen His-ARNT PAS-B/GST-TACC3 binding, luminescence; TACC3 fragment carries E629A point mutation | inhibition, % at 9.99 µM | Transforming acidic coiled-coil-containing protein 3 (Homo sapiens), Q9Y6A5;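 active = mean inhibition of replicates at least 50% and at least half of replicates each reaching 50%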;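 also: 0% = complete ARNT plus TACC3 wells and 100% = ARNT alone without TACC3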
ARNT Alpha ctr-1 = AlphaScreen signal interference compounds, dose response, artefact control for ARNT-TACC3 interaction inhibitor project, biochemical, luminescence, cherry-pick; shares compounds with ARNT TACC3 PPI; His-ARNT PASB-GST AlphaScreen artifact counter-screen; AC50, µM (titrated, usually from 68 µM), for the others: top-dose activity change, negative = signal decrease; 50% of 1,200 active; AID 651705, 2012;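 active = every separate test run was called active for a drop in luminescence, with AC50 within twice the top valid dose, actives reach about 71 µM in these data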
ARNT Alpha ctr-2 = AlphaScreen signal interference by compounds, dose response, artefact control for ARNT/TACC3 disruptor project, biochemical, dual-tagged ARNT, dry powder. shares compounds with ARNT TACC3 PPI. Dual-tagged His-ARNT PASB-GST AlphaScreen artifact counter-screen. AC50, µM. 70% of 45 active;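 active = luminescence drop, with half-maximal potency fitted within twice the sample's top valid dose, cut at about 70 µM in these data; inactive = the rest, including signal moving the wrong way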
* marks the source's active call; other numbers are inactive results; x = not tested or not shown. In the library only some 1.8% were active in any assay of this set; here they are far more common.

SMILES	ABHD4 inh	TCR-CD3 inh	HTRA1 inhibitor	SIAE primary	ARNT TACC3 PPI	ARNT Alpha ctr-1	others
CC(=O)N1CN(Cc2ccccn2)Cc2c1sc1c2CCCC1	-1	0	4	9	71*	-15%
COC(=O)c1ccccc1-c1ccc(C(c2c(C)[nH][nH]c2=O)c2c(C)[nH][nH]c2=O)o1	9	2	3	9	60*	-12%
COc1cccc(/C=N/NC(=O)CCn2nnc3ccccc32)c1	-3	2	1	4	9	x
CN(C)S(=O)(=O)c1cccc(NC(=O)CSc2cccc3cccnc23)c1	2	-4	9	-2	65*	12µM*
CCN1CCc2c(OCC(=O)N3CCC(C)CC3)cccc2C1=O	-1	4	9	-5	-3	x
O=C(N[C@H]1CC[C@@H](CCn2cc(-c3ccccn3)nn2)O[C@@H]1CO)c1ccc(F)cc1	x	x	x	x	112*	45µM*
O=C(CC(=O)N/N=C/c1ccccc1O)NCc1cccnc1	-7	-3	-3	-2	48*	-19%
COc1ccc(NC(=O)Nc2ccc3c(c2)[C@@H]2C[C@@H](CC(=O)NC4CCCCC4)O[C@@H](CO)[C@@H]2O3)cc1	x	x	x	x	4	x
O=C(Cc1ccccc1)NC(c1ccco1)c1ccc2cccnc2c1O (stereo unspecified)	x	x	x	x	x	x	ARNT Alpha ctr-2=8.7*
O=C(C1=C(O)C(=O)N(Cc2ccccc2)C1c1ccncc1)c1ccco1 (stereo unspecified)	6	-6	4	2	21*	-3%
CNc1nc(C(=O)O)nc(N2CCOCC2)n1	9	4	-6	-2	56*	-31%
CCCC(=O)Nc1ccc2c(c1)C(=O)N(C)[C@@H]1CC[C@H](CC(=O)NCC3CC3)O[C@H]1CO2	x	x	x	x	-3	x
COc1ccc(NC(=O)CSc2ccc3nnc(-c4ccccn4)n3n2)cc1	-1	8	8	-6	66*	-17%
C(=N\Nc1ncnc2nc[nH]c12)/c1cccs1	-5	-6	2	9	51*	-14%
COCC(=O)N(C)C[C@@H]1Oc2cc(C#C[C@@H](C)O)ccc2S(=O)(=O)N([C@@H](C)CO)C[C@@H]1C	x	x	x	x	16	x
CCn1nc([N+](=O)[O-])c(C(C#N)c2nc3ccccc3n2C)c(Cl)c1=O (stereo unspecified)	19	1	11	3	4	x
O=C(CNCc1ccccn1)Nc1cc(C(F)(F)F)ccc1N1CCOCC1	14	-3	15	-4	58*	-19%
CC(C)(C)OC(=O)N1CCN(Cc2ccc(O)c3ncccc23)CC1	x	x	x	x	x	1.1µM*
Cc1noc(C)c1NC(=O)N(C)C[C@H]1OCCCC[C@H](C)Oc2ccc(NS(=O)(=O)c3c(C)noc3C)cc2C(=O)N([C@@H](C)CO)C[C@@H]1C	x	x	x	x	-8	x
C[C@@H]1CN([C@H](C)CO)C(=O)c2cc(NC(=O)Nc3ccc4c(c3)OCO4)ccc2O[C@H]1CN(C)Cc1ccccc1	x	x	x	x	-1	x
O=C(N[C@@H]1CC[C@@H](CCNS(=O)(=O)c2ccc(Cl)cc2)O[C@H]1CO)c1cccnc1	x	x	x	x	0	x
O=C(CNS(=O)(=O)c1ccc([N+](=O)[O-])cc1)N/N=C/c1ccc(O)cc1O	6	5	5	-4	63*	-13%
Cc1cc(C)n(S(=O)(=O)c2ccc(F)cc2)n1	-6	4	-1	-3	-7	x

Screening results from PubChem.
